Values belong to the molecule of their own block, whether it stands above or below them.
Legend:
[1] = system: S. pombe strains (pxl1 wild type and pxl1 mutants); assay: Serial dilution growth assay in the presence of LatA; type: cell-based; details: low-dose LatA (0.20 μM), 32°C
Summary of the method: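 Strains were grown in liquid YE at 25°C. Three 10-fold serial dilutions starting at 4 × 10^6 cells/ml were spotted on YE agar containing 0.20 µM LatA or DMSO. Plates were incubated at 32°C for 2–5 d, then colonies were imaged by scanner.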

[2] = molecular target: Pxl1 PxxP^6 peptide (residues 177–188), biotin-labeled (S. pombe)

Molecule: C/C1=C/C(=O)O[C@@H]2C[C@@H](CC[C@H](C)/C=C\C=C\CC1)O[C@@](O)([C@@H]1CSC(=O)N1)C2 [LatA, latrunculin A]
sensitivity of pxl1 mutants to LatA [1]: no evidence of sensitivity

Kd [2]: 1900 nM
B1: GST-Cdc15C1 (residues 600–end) (domain or fragment)
chain: MRRRQSTSVDDEAPVSLSKTSSSTRLNGLGYHSRNTSIASDIDGVPKKSTLGAPPAAHTSAQMQRMSNSFASQTKQVFGEQRTENSARESLRHSRSNMSRSPSPMLSRRSSTLRPSFERSASSLSVRQSDVVSPAPSTRARGQSVSGQQRPSSSMSLYGEYNKSQPQLSMQRSVSPNPLGPNRRSSSVLQSQKSTSSNTSNRNNGGYSGSRPSSEMGHRYGSMSGRSMRQVSQRSTSRARSPEPTNRNSVQSKNVDPRATFTAEGEPILGYVIALYDYQAQIPEEISFQKGDTLMVLRTQEDGWWDGEIINVPNSKRGLFPSNFVQTV
